Measured values: ChEMBL document CHEMBL1140443, “Inhibitors of apoptosis in lymphocytes: synthesis and biological evaluation of compounds related to pifithrin-alpha” (J Med Chem, 2005)

Assays:
Mus musculus [1] = species on record: Mus musculus; assay: Average percent survival of C57Bl/6 mice thymocytes from Dexamethasone (5 uM) induced apoptosis at 10 uM
[2] = Concentration for 95% confidence interval (CI) in dexamethasone-induced mice thymocytes; range 3.45-4.69 uM; format: functional, Mus musculus
In short: (§1)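 Thymocytes from young C57Bl/6 mice, cultured at 37 °C in 5% CO2 in RPMI 1640 with 10% FBS and penicillin/streptomycin, plated at 10⁷ cells/mL. Cells were preincubated 30 min with graded compound concentrations (DMSO stock), then given 5 μM dexamethasone for 6 h. Cells were stained 30 min with 40 nM DiOC6 and 5 μg/mL PI and read by flow cytometry; DiOC6-high/PI-low cells were scored viable. EC50 was taken from a nonlinear one-site fit, with its 95% confidence interval.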

Mus musculus [3] = species on record: Mus musculus; assay: Concentration required to inhibit dexamethasone-induced death of mice thymocytes; format: functional, organism-based
In short: as §1

[4] = Concentration for 95% confidence interval (CI) in dexamethasone-induced mice thymocytes; range 0.95-1.57 uM; format: functional, Mus musculus
In short: as §1

[5] = Concentration for 95% confidence interval (CI) in dexamethasone-induced mice thymocytes; range 3.07-5.28 uM; format: functional, Mus musculus
In short: as §1

[6] = Concentration for 95% confidence interval (CI) in dexamethasone-induced mice thymocytes; range 1.45-2.80 uM; format: functional, Mus musculus
In short: as §1

[7] = Concentration for 95% confidence interval (CI) in dexamethasone-induced mice thymocytes; range 2.95-5.88 uM; format: functional, Mus musculus
In short: as §1

[8] = Concentration for 95% confidence interval (CI) in dexamethasone-induced mice thymocytes; range 8.49-12.32 uM; format: functional, Mus musculus
In short: as §1

[9] = Concentration for 95% confidence interval (CI) in dexamethasone-induced mice thymocytes; range 3.86-13.70 uM; format: functional, Mus musculus
In short: as §1

[10] = Concentration for 95% confidence interval (CI) in dexamethasone-induced mice thymocytes; range 2.78-5.16 uM; format: functional, Mus musculus
In short: as §1

[11] = Concentration for 95% confidence interval (CI) in dexamethasone-induced mice thymocytes; range 2.86-6.89 uM; format: functional, Mus musculus
In short: as §1

[12] = Concentration for 95% confidence interval (CI) in dexamethasone-induced mice thymocytes; range 1.76-2.98 uM; format: functional, Mus musculus
In short: as §1

[13] = Concentration for 95% confidence interval (CI) in dexamethasone-induced mice thymocytes; range 4.61-7.00 uM; format: functional, Mus musculus
In short: as §1

[14] = Concentration for 95% confidence interval (CI) in dexamethasone-induced mice thymocytes; range 3.26-8.82 uM; format: functional, Mus musculus
In short: as §1

[15] = Concentration for 95% confidence interval (CI) in dexamethasone-induced mice thymocytes; range 3.95-5.75 uM; format: functional, Mus musculus
In short: as §1

[16] = Concentration for 95% confidence interval (CI) in dexamethasone-induced mice thymocytes; range 2.78-34.83 uM; format: functional, Mus musculus
In short: as §1

[17] = Concentration for 95% confidence interval (CI) in dexamethasone-induced mice thymocytes; range 4.64-7.91 uM; format: functional, Mus musculus
In short: as §1

[18] = Concentration for 95% confidence interval (CI) in dexamethasone-induced mice thymocytes; range 1.51-2.24 uM; format: functional, Mus musculus
In short: as §1

[19] = Concentration for 95% confidence interval (CI) in dexamethasone-induced mice thymocytes; range 0.94-1.82 uM; format: functional, Mus musculus
In short: as §1

[20] = Concentration for 95% confidence interval (CI) in dexamethasone-induced mice thymocytes; range 4.08-8.01 uM; format: functional, Mus musculus
In short: as §1

[21] = Concentration for 95% confidence interval (CI) in dexamethasone-induced mice thymocytes; range 0.11-1.08 uM; format: functional, Mus musculus
In short: as §1

[22] = Concentration for 95% confidence interval (CI) in dexamethasone-induced mice thymocytes; range 4.08-13.75 uM; format: functional, Mus musculus
In short: as §1

[23] = Concentration for 95% confidence interval (CI) in dexamethasone-induced mice thymocytes; range 6.02-8.76 uM; format: functional, Mus musculus
In short: as §1

SMILES | Survival (Mus musculus [1]) | EC50 (Mus musculus [3]) | also measured
Cc1ccc(-c2cn3ccsc3n2)cc1 | 27% |  | 
Cc1ccc(C(=O)Cn2ccsc2=N)cc1 | 27% |  | 
CCOC(=O)Cn1c2c(sc1=N)CCCC2 | 27% |  | 
Fc1ccc(-c2cn3c4c(sc3n2)CCCC4)cc1F | 44% |  | 
c1ccc2cc(-c3ccc(-c4cn5c(n4)sc4ccccc45)cc3)ccc2c1 | 75% | 4.02 µM | CI [2]: 4.69 µM
N=c1sc2c(n1CC(=O)c1ccc(Br)cc1)CCCC2 | 31% |  | 
N=c1sc2c(n1CC(=O)c1ccc(C(F)(F)F)cc1)CCCC2 | 36% |  | 
Cc1ccc(-c2cn3c(n2)sc2ccccc23)cc1 | 73% | 1.22 µM | CI [4]: 1.57 µM
Fc1cccc(-c2cn3c4c(sc3n2)CCCC4)c1 | 34% |  | 
N=c1sc2c(n1CC(=O)c1ccc(-c3ccc4ccccc4c3)cc1)CCCC2 | 58% | 4.02 µM | CI [5]: 5.28 µM
N=c1sc2c(n1CC(=O)c1ccc([N+](=O)[O-])cc1)CCCC2 | 21% |  | 
Cc1ccc(-c2cn3c4c(sc3n2)CCCC4)cc1 | 54% | 2.01 µM | CI [6]: 2.8 µM
Cc1ccc(Cn2c(=N)sc3ccccc32)cc1 | 8% |  | 
O=C(O)c1ccc(-c2cn3c4c(sc3n2)CCCC4)cc1 | 20% |  | 
Cc1ccc(C(=O)Cn2c3c(sc2=N)CCCC3)cc1 | 72% | 4.16 µM | CI [7]: 5.88 µM
Cc1ccc(C(=O)Cn2c(=N)oc3ccc(Cl)cc32)cc1 | 19% |  | 
N#Cc1ccc(C(=O)Cn2c3c(sc2=N)CCCC3)cc1 | 40% |  | 
FC(F)(F)c1ccc(-c2cn3c4c(sc3n2)CCCC4)cc1 | 27% |  | 
Cc1ccc(/C=N/Nc2ncnc3ccccc23)cc1 | 23% |  | 
Cc1ccc(C(=O)Cn2/c(=N/S(=O)(=O)c3ccccc3)sc3ccccc32)cc1 | 48% |  | 
Cc1ccc(-c2cn3c(n2)sc2cc(O)ccc23)cc1 | 19% |  | 

SMILES | Survival (Mus musculus [1]) | EC50 (Mus musculus [3]) | also measured
c1ccc(-c2cn3c(n2)sc2ccccc23)cc1 | 73% | 10.2 µM | CI [8]: 12.32 µM
Cc1ccc(C(=O)CNc2ncnc3ccccc23)cc1 | 32% |  | 
Cc1ccc(-c2csc3nc4ccccc4n23)cc1 | 48% |  | 
N=c1sc2c(n1CC(=O)c1ccc(Cl)c(Cl)c1)CCCC2 | 57% | 7.28 µM | CI [9]: 13.7 µM
Cc1ccc(-c2cn3c(n2)sc2cc(Br)ccc23)cc1 | 39% |  | 
Brc1ccc(-c2cn3c(n2)sc2ccccc23)cc1 | 22% |  | 
[N-]=[N+]=Nc1ccc(-c2cn3c4c(sc3n2)CCCC4)cc1 | 50% |  | 
N=c1sc2c(n1CC(=O)c1ccc(F)cc1)CCCC2 | 48% |  | 
Fc1ccc(-c2cn3c4c(sc3n2)CCCC4)cc1 | 33% |  | 
c1ccc(-c2ccc(-c3cn4c5c(sc4n3)CCCC5)cc2)cc1 | 75% | 3.79 µM | CI [10]: 5.16 µM
Clc1ccc(-c2cn3c4c(sc3n2)CCCC4)cc1 | 35% |  | 
CC(=O)N1C(c2ccc(C)cc2)N=C2c3ccccc3N=CN21 (stereo unspecified) | 23% |  | 
Cc1cn2c(n1)sc1ccccc12 | 22% |  | 
N=c1sc2ccccc2n1Cc1ccccc1 | 20% |  | 
COc1ccc2c(c1)sc1nc(-c3ccc(C)cc3)cn12 | 68% | 4.44 µM | CI [11]: 6.89 µM
COc1ccc(-c2cn3c4c(sc3n2)CCCC4)cc1 | 28% |  | 
Cc1ccc(S(=O)(=O)Nc2nc3ccccc3s2)cc1 | 26% |  | 
Cc1ccc(C(=O)Cn2c(=O)oc(=O)c3ccccc32)cc1 | 28% |  | 
N=c1sc2c(n1CC(=O)c1ccc(-c3ccccc3)cc1)CCCC2 | 65% | 2.29 µM | CI [12]: 2.98 µM
Brc1ccc(-c2cn3c4c(sc3n2)CCCC4)cc1 | 35% |  | 
Cc1ccc(-c2cn3c(n2)sc2cc(N)ccc23)cc1 | 27% |  | 

SMILES | Survival (Mus musculus [1]) | EC50 (Mus musculus [3]) | also measured
N=c1sc2c(n1CC(=O)c1ccc(OC(=O)c3ccccc3)cc1)CCCC2 | 17% |  | 
Cc1ccc(C(=O)CSc2nc3ccccc3[nH]2)cc1 | 15% |  | 
Cc1ccc(-c2cn3c(n2)nc(O)c2ccccc23)cc1 | 28% |  | 
N=c1sc2ccccc2n1CC(=O)c1ccccc1 | 20% |  | 
O=[N+]([O-])c1ccc(-c2cn3c4c(sc3n2)CCCC4)cc1 | 11% |  | 
[N-]=[N+]=Nc1ccc(C(=O)Cn2c3c(sc2=N)CCCC3)cc1 | 56% | 5.68 µM | CI [13]: 7 µM
Cc1ccc(-c2nc3sc4ccccc4n3c2Br)cc1 | 24% |  | 
CSC(=N)NC(=O)c1ccccc1NCC(=O)c1ccc(C)cc1 | 31% |  | 
N=c1sc2c(n1CC(=O)c1ccc(Cl)cc1)CCCC2 | 59% | 5.37 µM | CI [14]: 8.82 µM
Cc1ccc(C(=O)Cn2c(=O)sc3ccccc32)cc1 | 30% |  | 
N=c1sc2c(n1CC(=O)c1cccc(F)c1)CCCC2 | 54% | 9.69 µM | 
O=C(Oc1ccc(-c2cn3c4c(sc3n2)CCCC4)cc1)c1ccccc1 | 23% |  | 
c1ccc2cc(-c3ccc(-c4cn5c6c(sc5n4)CCCC6)cc3)ccc2c1 | 57% | 4.77 µM | CI [15]: 5.75 µM
N=c1sc2ccccc2n1CC(=O)c1ccc(N2CCCC2)cc1 | 64% | 9.84 µM | CI [16]: 34.83 µM
N=c1sc2ccccc2n1CC(=O)c1ccc(-c2ccc3ccccc3c2)cc1 | 62% | > 10 µM | 
COc1ccc(C(=O)Cn2c3c(sc2=N)CCCC3)cc1 | 66% | 7.54 µM | 
N=c1sc2c(n1CC(=O)c1ccccc1)CCCC2 | 59% | 6.06 µM | CI [17]: 7.91 µM
Cc1ccc(-c2nc3sc4c(n3c2Br)CCCC4)cc1 | 27% |  | 
c1ccc(-c2cn3c4c(sc3n2)CCCC4)cc1 | 19% |  | 
Cc1ccc(-c2cn3cnc4ccccc4c3n2)cc1 | 26% |  | 
Cc1ccc(-c2cn3c(n2)nc(Cl)c2ccccc23)cc1 | 46% |  | 

SMILES | Survival (Mus musculus [1]) | EC50 (Mus musculus [3]) | also measured
C#CCn1c(=N)sc2ccccc21 | 23% |  | 
N#Cc1ccc(-c2cn3c4c(sc3n2)CCCC4)cc1 | 21% |  | 
c1ccc(-c2cnc3sc4ccccc4n23)cc1 | 15% |  | 
N=c1sc2c(n1CC(=O)c1ccc(F)c(F)c1)CCCC2 | 40% |  | 
Cc1ccc(C(=O)Cn2c3c(sc2=O)CCCC3)cc1 | 40% |  | 
Oc1ccc(-c2cn3c4c(sc3n2)CCCC4)cc1 | 21% |  | 
CCN(CC)c1ccc(C(=O)Cn2c3c(sc2=N)CCCC3)cc1 | 70% | 1.84 µM | CI [18]: 2.24 µM
c1cc(N2CCCC2)ccc1-c1cn2c3c(sc2n1)CCCC3 | 50% | > 10 µM | 
c1ccc2c(c1)sc1nc(-c3ccc(C4CCCC4)cc3)cn12 | 36% |  | 
N=c1sc2c(n1CC(=O)c1ccc(N3CCCC3)cc1)CCCC2 | 77% | 1.31 µM | CI [19]: 1.82 µM
N=c1sc2c(n1CC(=O)c1ccccc1Cl)CCCC2 | 65% | 5.72 µM | CI [20]: 8.01 µM
Cc1ccc(-c2nc3c4ccccc4ncn3n2)cc1 | 17% |  | 
c1ccc2c(c1)sc1nc(-c3ccc(N4CCCC4)cc3)cn12 | 78% | 0.35 µM | CI [21]: 1.08 µM
Cc1ccc(C(=O)CSc2nc3ccccc3s2)cc1 | 16% |  | 
c1ccc(-c2ccc(-c3cn4c(n3)sc3ccccc34)cc2)cc1 | 59% | 8.12 µM | CI [22]: 13.75 µM
Cc1ccc(C(=O)Cn2c(=N)sc3ccccc32)cc1 | 21% | > 10 µM | 
Clc1ccc(-c2cn3c4c(sc3n2)CCCC4)cc1Cl | 36% |  | 
N=c1sc2ccccc2n1CC(=O)c1ccc(C2CCCC2)cc1 | 33% |  | 
N=c1sc2ccccc2n1CC(=O)c1ccc(-c2ccccc2)cc1 | 66% | 7.26 µM | CI [23]: 8.76 µM
Nc1ccc(-c2cn3c4c(sc3n2)CCCC4)cc1 | 18% |  | 
Clc1ccccc1-c1cn2c3c(sc2n1)CCCC3 | 37% |  | 
